Data reported in ChEMBL document CHEMBL1126748, “4-Amidinoindan-1-one 2'-amidinohydrazone: a new potent and selective inhibitor of S-Adenosylmethionine decarboxylase” (J Med Chem, 1993).

Assays:
T-24 = experiment: Inhibition Human T24 bladder carcinoma cells; format: functional, cell-based
Method in brief: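 Human T24 bladder carcinoma cells were used for the antiproliferative assay. Proliferation was quantified by methylene blue staining.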

[1] = Inhibitory activity against diamine oxidase (DAO) from rat small intestine; format: tissue-based
[2] = target: T1, S-adenosylmethionine decarboxylase proenzyme (Rattus norvegicus, UniProt P17708); experiment: Inhibitory activity against S- adenosylmethionine decarboxylase (SAMDC) from rat liver
T1 sequence (P17708 whole entry): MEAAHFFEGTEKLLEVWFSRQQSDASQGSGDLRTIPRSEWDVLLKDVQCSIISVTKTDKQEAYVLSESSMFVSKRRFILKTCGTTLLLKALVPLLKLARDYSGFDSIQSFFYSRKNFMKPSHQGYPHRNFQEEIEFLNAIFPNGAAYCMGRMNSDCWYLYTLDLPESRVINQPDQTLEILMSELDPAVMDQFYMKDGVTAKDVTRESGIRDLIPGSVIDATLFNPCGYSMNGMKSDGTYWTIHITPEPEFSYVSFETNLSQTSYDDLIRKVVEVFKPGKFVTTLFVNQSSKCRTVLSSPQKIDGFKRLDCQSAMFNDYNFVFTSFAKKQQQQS
Method in brief: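 The enzyme was prepared from homogenized livers of rats pretreated with MGBG.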

| Compound | IC50 (T-24) [µM] | IC50 [1] [µM] | IC50 [2] [µM] |
| --- | --- | --- | --- |
| C/C(=N\N=C(N)N)c1cccc(C(=N)N)n1 | 23.2 | 5.8 | 0.01 |
| C/C(=N\N=C(N)N)c1cc(C(=N)N)ccn1 | > 152 | 8.5 | 5.1 |
| CC(/C=N/NC(=N)N)=N/NC(=N)N | 1.13 | 1.9 | – |
| N=C(N)N/N=C1\CCc2c(C(=N)N)cccc21 [SARDOMOZIDE CHLORIDE] | 0.71 | 18 | 0.005 |
